Screening results from PubChem BioAssay.
MrgX1 antagonist = antagonists of human MrgX1 receptor, primary screen, HEK293 cells, Fluo-4 calcium flux; AID 588676, 2011; BAM8-22 antagonism; active compounds read low; 310,000 compounds, 1.3% hits; B-score at 10 µM; Mas-related G-protein coupled receptor member X1 (Homo sapiens), Q96LB2;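 active = calcium-response B-score plate-corrected more than 3 library SD below zero, starting fluorescence within 5 deviations, no agonist response on first addition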;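 note: peak minus trough fluorescence over baseline after final BAM8-22 challenge near maximal dose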
Target sequence (Q96LB2 whole entry, looked up): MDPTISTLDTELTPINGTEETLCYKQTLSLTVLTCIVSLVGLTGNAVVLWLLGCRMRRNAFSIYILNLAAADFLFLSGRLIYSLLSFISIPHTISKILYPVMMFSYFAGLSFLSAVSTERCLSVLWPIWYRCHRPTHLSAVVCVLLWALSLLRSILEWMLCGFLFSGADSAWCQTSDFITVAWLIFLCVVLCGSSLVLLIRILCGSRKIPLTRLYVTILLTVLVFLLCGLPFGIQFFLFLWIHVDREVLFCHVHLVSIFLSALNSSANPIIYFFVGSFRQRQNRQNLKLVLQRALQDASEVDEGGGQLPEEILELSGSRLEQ
MrgX1 ag = agonists of human MrgX1 receptor, primary screen, HEK293 cells, Fluo-4 calcium flux. 310,000 compounds, 0.44% hits. Fluo-4 calcium fluorescence, agonist mode; active compounds read high. Mas-related G-protein coupled receptor member X1 (Homo sapiens), Q96LB2. B-score at 10 µM;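 active = calcium response B-score plate-corrected fluorescence ratio at least 3 library SD, with starting fluorescence B-score inside 5 SD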
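Test system: Stable human MrgX1 HEK293 cell line | Schedule: Overnight plating before 1 h dye loading | Read-out basis: Baseline-normalised fluorescence change ratio, B-scored | Detection: Kinetic calcium dye fluorescence, Fluo-4 NW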
RGS4 pot = RGS4 potentiators or activators, primary screen, cell-based, HEK293 M3R inducible RGS4, calcium flux; carbachol calcium flux Fluo4; active compounds read low; B-score at 10 µM; 310,000 compounds, 0.92% hits;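 active = B-score of the integrated calcium signal more than 4 SD below the library mean, with starting fluorescence not abnormally high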;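 note: negative B-score means reduced calcium response which marks RGS4 activation or potentiation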
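Material: Inducible-RGS4 HEK293 cells carrying M3 receptor; also added: carbachol at ECmax as muscarinic agonist stimulus; incubation: compound preincubation 20 min at room temperature before agonist; signal: Fluo4-AM (2 µM) calcium-flux fluorescence, kinetic read; measure: integrated calcium ratio converted to B score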
RGS4 block = RGS4 inhibitors, primary screen, cell-based, HEK293 M3R inducible RGS4, calcium flux; Regulator of G-protein signaling 4 (Homo sapiens), P49798; Fluo-4 calcium flux; active compounds read high; triggered by carbachol at its EC20; B-score at 10 µM; 310,000 compounds, 0.45% hits; AID 463165, 2010;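 active = B-score, a plate-corrected calcium signal, over three deviations above library mean, with baseline fluorescence within five deviations of library mean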;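 note: RGS4 expression induced by doxycycline in cells with stable M3 receptor; B-score is computed from the integrated fluorescence ratio over baseline after carbachol; higher B-score means a larger calcium signal and so more RGS4 inhibition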
Target sequence (P49798 whole entry, looked up): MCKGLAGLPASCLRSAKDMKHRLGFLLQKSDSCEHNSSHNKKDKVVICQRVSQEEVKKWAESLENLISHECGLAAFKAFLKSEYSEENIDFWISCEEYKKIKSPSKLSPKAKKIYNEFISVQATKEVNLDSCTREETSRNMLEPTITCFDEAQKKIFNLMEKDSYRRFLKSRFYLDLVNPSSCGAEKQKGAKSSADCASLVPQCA
MrgX1 allo act = positive allosteric modulators of MrgX1, primary screen, HEK293 cells, Fluo-4 calcium flux | 310,000 compounds, 0.63% hits | FDSS; active compounds read high | B-score at 10 µM | Mas-related G-protein coupled receptor member X1 (Homo sapiens), Q96LB2 | AID 588675, 2011;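 active = plate-corrected calcium response at least 3 library SD above typical, normal starting fluorescence, not activating the receptor alone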;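 note: compound read alongside a low EC10 to EC30 dose of BAM8-22 agonist; peak minus trough fluorescence over baseline measured at the second addition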
The depositor's hits bear a star. In the library only some 3.5% were active in any assay of this set; here they are far more common.

Results for CCC1Oc2ccccc2N(CC(=O)NCC2CCCO2)C1=O (centres undefined) ?
MrgX1 antagonist: inactive; MrgX1 ag: inactive; RGS4 pot: inactive; RGS4 block: inactive; MrgX1 allo act: inactive

Results for COC(=O)c1ccc(CNC(=O)COC(=O)Cc2ccsc2)cc1 ?
MrgX1 antagonist: inactive; MrgX1 ag: inactive; RGS4 pot: inactive; RGS4 block: inactive; MrgX1 allo act: inactive

Results for CC1(C)Cc2c(sc3c2c(=N)n(Cc2ccco2)c(=O)n3Cc2ccc(F)cc2)CO1 ?
MrgX1 antagonist: -4.56*; MrgX1 ag: inactive; MrgX1 allo act: inactive

Results for O=C(N/N=C\c1cc(Br)c(Br)o1)c1cncc(Br)c1 ?
MrgX1 antagonist: inactive; MrgX1 ag: inactive; RGS4 pot: inactive; RGS4 block: inactive; MrgX1 allo act: inactive

Results for C=CCc1ccccc1OCC(=O)NNC(=S)NCc1ccccc1 ?
MrgX1 antagonist: inactive; MrgX1 ag: inactive; RGS4 pot: -6.97*; RGS4 block: inactive; MrgX1 allo act: inactive

What do the screens show for `O=C(Nc1ccccc1)c1ccc(-c2ccc(Br)cc2)o1`?
MrgX1 antagonist: inactive; MrgX1 ag: inactive; RGS4 pot: inactive; RGS4 block: inactive; MrgX1 allo act: inactive

What do the screens show for `Cc1nn(-c2ccccc2)c(C)c1/C=N/NC(=O)c1cccs1`?
MrgX1 antagonist: -7.06*; MrgX1 ag: inactive; RGS4 pot: inactive; RGS4 block: inactive; MrgX1 allo act: inactive

How did COc1ccc(CCNC(=O)c2cc3c(=O)n4ccccc4nc3n(C3CCCCC3)c2=N)cc1 do in these assays?
MrgX1 antagonist: inactive; MrgX1 ag: inactive; RGS4 pot: -7.13*; RGS4 block: inactive; MrgX1 allo act: inactive

How did CCC(=O)Nc1ccc(N/C(N)=N/c2nc(C)cc(C)n2)cc1 do in these assays?
MrgX1 antagonist: inactive; MrgX1 ag: inactive; RGS4 pot: inactive; RGS4 block: inactive; MrgX1 allo act: inactive

What do the screens show for `O=C(N/N=C/c1cccc(OC(=O)c2ccccc2Cl)c1)c1cccnc1`?
MrgX1 antagonist: inactive; MrgX1 ag: inactive; RGS4 pot: -7.65*; RGS4 block: inactive; MrgX1 allo act: inactive

How did CNC(=S)NC1(C)CCS(=O)(=O)C1 (centres undefined) do in these assays?
MrgX1 antagonist: inactive; MrgX1 ag: inactive; RGS4 pot: inactive; RGS4 block: inactive; MrgX1 allo act: inactive

How did O=C(Nc1ccc(C(=O)O)cc1)/C(=C\C=C\c1ccccc1)NC(=O)c1ccccc1Br do in these assays?
MrgX1 antagonist: inactive; MrgX1 ag: inactive; RGS4 pot: -7.71*; RGS4 block: inactive; MrgX1 allo act: inactive

How did CC(=O)Oc1c(Cl)cc(Cl)cc1/C=C/c1ccc2ccccc2n1 do in these assays?
MrgX1 antagonist: -8.32*; MrgX1 ag: inactive; RGS4 pot: inactive; RGS4 block: inactive; MrgX1 allo act: inactive

How did Fc1cccc(F)c1-n1c(CN2CCCC2)csc1=S do in these assays?
MrgX1 antagonist: -5.12*; MrgX1 ag: inactive; RGS4 pot: inactive; RGS4 block: inactive; MrgX1 allo act: inactive

How did Cn1c(=O)c2c(nc(CN3CCc4ccccc4C3)n2CCCO)n(C)c1=O do in these assays?
MrgX1 antagonist: inactive; MrgX1 ag: inactive; RGS4 pot: inactive; RGS4 block: inactive; MrgX1 allo act: inactive

How did Cc1nc2ccc(Br)cn2c1C(=O)N/N=C\c1ccccc1Cl do in these assays?
MrgX1 antagonist: inactive; MrgX1 ag: inactive; RGS4 pot: inactive; RGS4 block: inactive; MrgX1 allo act: inactive

How did COc1ccc(CNC(=O)CCCC(=O)n2nc(C)c3ccccc32)cc1 do in these assays?
MrgX1 antagonist: inactive; MrgX1 ag: inactive; RGS4 pot: inactive; RGS4 block: inactive; MrgX1 allo act: inactive

What do the screens show for `Cc1ccc(S(=O)(=O)N2[C@@H](c3ccc(Cl)cc3)C(C(=O)O)=CC[C@H]2c2cccc(Cl)c2)cc1`?
MrgX1 antagonist: inactive; MrgX1 ag: 30.2*; MrgX1 allo act: inactive

What do the screens show for `c1ccc(Cc2noc(CN3CCCN(C4Cc5ccccc5C4)CC3)n2)cc1`?
MrgX1 antagonist: inactive; MrgX1 ag: inactive; RGS4 pot: -6.97*; RGS4 block: inactive; MrgX1 allo act: inactive

Results for Cc1cc(C(=O)Nc2c(C)nn(Cc3ccc(F)cc3)c2C)on1 ?
MrgX1 antagonist: -4.88*; MrgX1 ag: inactive; RGS4 pot: inactive; RGS4 block: inactive; MrgX1 allo act: inactive

What do the screens show for `Cc1cc(C)nc(NC(=O)c2cccc(Cl)c2)n1`?
MrgX1 antagonist: inactive; MrgX1 ag: inactive; RGS4 pot: inactive; RGS4 block: inactive; MrgX1 allo act: inactive

Results for CC(=O)c1cccc(Nc2nc(-c3sc(N)nc3C)cs2)c1 ?
MrgX1 antagonist: inactive; MrgX1 ag: inactive; RGS4 pot: -7.22*; RGS4 block: inactive; MrgX1 allo act: inactive

Results for CCc1cc2c(=O)n(CCCOC)c(SCC(=O)Nc3oc(C)c4c(C)n[nH]c(=O)c34)nc2s1 ?
MrgX1 antagonist: inactive; MrgX1 ag: inactive; RGS4 pot: inactive; RGS4 block: inactive; MrgX1 allo act: inactive

How did O=[N+]([O-])c1ccc(O)c(/C=N/NC2=NS(=O)(=O)c3ccccc32)c1 do in these assays?
MrgX1 antagonist: inactive; MrgX1 ag: inactive; RGS4 pot: inactive; RGS4 block: inactive; MrgX1 allo act: 8.46*

Results for NCCCC[C@H]1CNC(=S)N1CCc1cccc(F)c1 ?
MrgX1 antagonist: inactive; MrgX1 ag: inactive; RGS4 pot: inactive; RGS4 block: inactive; MrgX1 allo act: inactive

What do the screens show for `Cc1ccc(C)c(S(=O)(=O)N2CCCC2CNC(=O)C(=O)NCc2ccccc2C)c1` (centres undefined)?
MrgX1 antagonist: inactive; MrgX1 ag: inactive; RGS4 pot: inactive; RGS4 block: inactive; MrgX1 allo act: inactive

How did O=C(c1ccco1)N1CCN(Cc2cc(=O)c(OCc3ccccc3)co2)CC1 do in these assays?
MrgX1 antagonist: -5.26*; MrgX1 ag: inactive; RGS4 pot: inactive; RGS4 block: inactive; MrgX1 allo act: inactive

How did Cc1nnc(N2C(=O)C(O)=C(C(=O)c3ccco3)C2c2ccc(C(C)C)cc2)s1 (centres undefined) do in these assays?
MrgX1 antagonist: inactive; MrgX1 ag: inactive; RGS4 pot: inactive; RGS4 block: inactive; MrgX1 allo act: inactive
